Results on 32 molecules are retold here after PubChem BioAssay AID588553 (Broad Institute, 2011).

In general, AC50 refers to the midpoint of the concentration-response curve, whichever way the signal moves.

In the experiment the target is Scavenger receptor class B member 1 (Mus musculus) (UniProt Q61009). Description: SR-BI-mediated DiI-HDL uptake inhibitors, dose response, ldlA[mSR-BI] CHO cells, powder samples, set 3 (AID 588553). Conditions: DiI-HDL uptake fluorescence, 3 h. The gist of the method: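 System: ldlA[mSR-BI] CHO cells; Reagent: DiI-HDL at 10 µg/mL; Times: 3 h at 37 °C; Measured by: bottom-read fluorescence after PBS washes, excitation 550 nm, emission 595 nm; Control set: DMSO and BLT-1.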

Molecules are shown by their SMILES. Bounds are passed on as bounds.

Chain of Scavenger receptor class B member 1 (Mus musculus) (Q61009 whole entry, looked up): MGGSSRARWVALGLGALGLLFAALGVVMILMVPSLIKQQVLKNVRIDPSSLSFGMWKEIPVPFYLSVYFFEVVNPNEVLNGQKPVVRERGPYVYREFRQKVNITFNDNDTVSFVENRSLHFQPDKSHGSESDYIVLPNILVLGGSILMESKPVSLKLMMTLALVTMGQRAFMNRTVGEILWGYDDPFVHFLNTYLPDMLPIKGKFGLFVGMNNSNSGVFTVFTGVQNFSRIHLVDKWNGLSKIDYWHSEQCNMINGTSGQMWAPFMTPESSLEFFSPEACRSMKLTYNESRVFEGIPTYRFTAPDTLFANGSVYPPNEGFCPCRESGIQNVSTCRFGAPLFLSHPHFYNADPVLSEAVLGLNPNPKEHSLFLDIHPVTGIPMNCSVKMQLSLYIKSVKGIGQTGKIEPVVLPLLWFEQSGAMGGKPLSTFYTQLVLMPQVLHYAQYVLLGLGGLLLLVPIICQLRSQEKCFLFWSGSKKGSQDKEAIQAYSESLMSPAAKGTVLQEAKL

Regarding `CCC(=O)N1CCc2cc(-c3csc(NC(=O)c4cc5cccnc5o4)n3)ccc21`, the AC50 is 141 nM.

For `CCC(=O)N1CCc2cc(-c3csc(NC(=O)c4cc(OC)cc(OC)c4)n3)ccc21`, the AC50 is 52.9 nM.

For `CC(C(=O)NC1CCCC1)N(C(=O)Cn1nnc(-c2ccc(Cl)c(Cl)c2)n1)C1CCCCC1` (configuration not stated), the AC50 was 108 nM.

Take `COCC(=O)N1CCc2cc(-c3csc(NC(=O)c4cc(OC)cc(OC)c4)n3)ccc21`: the AC50 was below 15 nM.

In the case of `COc1cc(OC)cc(C(=O)Nc2nc(-c3ccc4[nH]ccc4c3)cs2)c1`, the AC50 was 228 nM.

Take `COc1ccc(-c2nnn(CC(=O)N(CC(=O)NC3CCCC3)C3CCCCC3)n2)cc1OC`: the concentration at half-maximal activity (AC50) was below 15 nM.

With `CCC(=O)N1CCc2cc(-c3csc(/N=C(/OC)c4cc(OC)cc(OC)c4)n3)ccc21`, the AC50 was 44.1 nM.

As for `CC(C(=O)NC1CCCC1)N(C(=O)Cn1nnc(-c2ccc3c(c2)OCO3)n1)C1CCCCC1` (configuration not stated), the AC50 is 17 nM.

As for `COC(=O)N1CCc2cc(-c3csc(NC(=O)c4cc(OC)cc(OC)c4)n3)ccc21`, the AC50 is 26.9 nM.

On to `COc1cc(OC)cc(C(=O)Nc2nc(-c3ccc4c(c3)CCN4C(=O)OC(C)(C)C)cs2)c1`, for which the AC50 is below 15 nM.

`CCC(=O)N1CCc2cc(-c3csc(NC(=O)c4cccc(OC(F)(F)F)c4)n3)ccc21`: the AC50 was 29.2 nM.

As for `COc1ccc(-c2cc(CC(=O)N(C3CCCCC3)C(C)C(=O)NC3CCCC3)no2)cc1OC` (configuration not stated), the AC50 is 15.4 nM.

Take `CC(C)(C)OC(=O)N1CCc2cc(-c3noc(NC(=O)c4ccco4)n3)ccc21`: the AC50 is 13900 nM.

For the molecule `CCCCCCC1CCC/C1=N\NC(N)=S` (configuration not stated), the half-maximal activity concentration (AC50) is below 15 nM.

`CCNC(=O)N1CCc2cc(-c3csc(NC(=O)c4cc(OC)cc(OC)c4)n3)ccc21`: the AC50 was below 15 nM.

Consider `CCC(=O)N1CCc2cc(-c3csc(NC(=O)c4cc(OC)c(OC)c(OC)c4)n3)ccc21`, for which the AC50 is below 15 nM.

For the molecule `COc1cc(OC)cc(C(=O)Nc2nc(-c3ccc4c(c3)CCN4C(C)=O)cs2)c1`, the AC50 is 17.4 nM.

With `CC(C(=O)NC1CCCC1)N(C(=O)Cn1nnc(-c2ccc3c(c2)OC(F)(F)O3)n1)C1CCCCC1` (configuration not stated), the AC50 is 225 nM.

As for `COc1ccc(-c2nc(CC(=O)N(C3CCCCC3)C(C)C(=O)NC3CCCC3)cs2)cc1OC` (configuration not stated), the half-maximal activity concentration (AC50) is 6280 nM.

With `CCC(=O)N1CCc2cc(-c3csc(N(C)C(=O)c4cc(OC)cc(OC)c4)n3)ccc21`, the AC50 is 180 nM.

In the case of `COc1cc(OC)cc(C(=O)Nc2nc(-c3ccc4c(c3)CCN4C(=O)CN(C)C)cs2)c1`, the AC50 was below 15 nM.

On to `CCC(=O)Nc1ccc(-c2csc(N)n2)cc1`, for which the half-maximal activity concentration (AC50) was 140 nM.

As for `CCC(=O)Nc1ccc(-c2csc(NC(=O)c3cccc(OC)c3)n2)cc1`, the AC50 is 44.7 nM.

With `O=C(CN(C(=O)Cn1nnc(-c2ccc(Cl)c(Cl)c2)n1)C1CCCCC1)NC1CCCC1`, the AC50 was 303 nM.

For `CCC(=O)N1CCc2cc(-c3csc(NC(=O)c4ccco4)n3)ccc21`, the AC50 is 58.7 nM.

Turning to `CCC(=O)Nc1ccc(-c2csc(NC(=O)c3ccco3)n2)cc1`, the AC50 was 2010 nM.

With `O=C(CN(C(=O)Cn1nnc(-c2ccc3c(c2)OCO3)n1)C1CCCCC1)NC1CCCC1`, the AC50 was below 15 nM.

Turning to `COc1cc(OC)cc(C(=O)Nc2nc(-c3ccc4c(c3)CCN4)cs2)c1`, the AC50 is 113 nM.

As for `O=C(Nc1nc(-c2ccc3c(c2)CCN3)cs1)c1ccco1`, the AC50 is below 15 nM.

With `O=C(CN(C(=O)Cn1nnc(-c2ccc3c(c2)OC(F)(F)O3)n1)C1CCCCC1)NC1CCCC1`, the half-maximal activity concentration (AC50) is 65.3 nM.

For the molecule `CC(C(=O)NC1CCCC1)N(C(=O)Cn1nnc(-c2ccc3c(c2)OCO3)n1)C1CCOCC1` (configuration not stated), the AC50 was 836 nM.

With `CCCN1CCc2cc(-c3csc(NC(=O)c4cc(OC)cc(OC)c4)n3)ccc21`, the AC50 is 89.5 nM.
